Test results published in ChEMBL document CHEMBL4152363, “Andrographolide derivative as STAT3 inhibitor that protects acute liver damage in mice” (Bioorg Med Chem, 2018).

target: T1, Signal transducer and activator of transcription 3 (Homo sapiens, UniProt P40763); assay: Inhibition of IFNgamma-stimulated STAT3 activation in human AD293 cells incubated with IFNgamma for 16 hrs followed by compound addition measured after 24 hrs by luciferase reporter gene assay; type: cell-based; settings: not given
T1 sequence (P40763 whole entry): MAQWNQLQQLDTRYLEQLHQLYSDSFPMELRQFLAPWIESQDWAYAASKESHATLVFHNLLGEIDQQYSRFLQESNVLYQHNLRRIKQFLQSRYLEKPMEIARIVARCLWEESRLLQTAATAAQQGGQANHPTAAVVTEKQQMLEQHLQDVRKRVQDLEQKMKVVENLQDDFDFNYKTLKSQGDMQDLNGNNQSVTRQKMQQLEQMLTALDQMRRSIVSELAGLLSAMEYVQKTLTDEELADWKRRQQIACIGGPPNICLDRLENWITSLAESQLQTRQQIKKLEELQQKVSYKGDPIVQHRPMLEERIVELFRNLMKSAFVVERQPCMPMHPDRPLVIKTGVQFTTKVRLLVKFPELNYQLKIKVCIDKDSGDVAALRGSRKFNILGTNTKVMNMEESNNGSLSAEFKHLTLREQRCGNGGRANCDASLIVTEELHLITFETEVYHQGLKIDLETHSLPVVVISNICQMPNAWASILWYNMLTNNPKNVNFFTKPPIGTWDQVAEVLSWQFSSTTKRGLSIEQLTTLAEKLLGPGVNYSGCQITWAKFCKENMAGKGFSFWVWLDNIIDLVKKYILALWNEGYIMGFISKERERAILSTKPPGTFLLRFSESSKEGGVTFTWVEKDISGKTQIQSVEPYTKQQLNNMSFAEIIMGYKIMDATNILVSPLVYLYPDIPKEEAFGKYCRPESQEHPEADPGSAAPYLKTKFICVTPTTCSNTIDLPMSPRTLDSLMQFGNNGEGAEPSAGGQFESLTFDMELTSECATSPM
Method in brief: (§1)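 AD-293 or HeLa cells in DMEM/10% FBS stimulated with 20 pg/mL IFN-γ; compound treatment 24 h; luciferase activity measured in cell extracts; EC50 derived.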

Row | SMILES | EC50
1 | CC(C)(C)[Si](C)(C)O[C@@H]1COC(=O)/C1=C/C[C@@H]1[C@]2(CC[C@@H]3[C@](C)(CO)[C@H](O)CC[C@]31C)CO2 | 3.45 µM
2 | CC(=O)O[C@@H]1COC(=O)/C1=C/C[C@@H]1[C@@]2(CC[C@@H]3[C@](C)(CO)[C@H](O)CC[C@]31C)CO2 | 2.6 µM
3 | C=C1CC[C@@H]2[C@](C)(COC(C)=O)[C@H](OC(C)=O)CC[C@@]2(C)[C@@H]1C/C=C1/C(=O)OC[C@@H]1O[Si](C)(C)C(C)(C)C | > 10 µM
4 | C=C1CC[C@@H]2[C@](C)(CO)[C@H](O)CC[C@@]2(C)[C@@H]1C/C=C1/C(=O)OC[C@H]1O [ANDROGRAPHOLIDE] | > 10 µM
5 | C=C1CC[C@H]2[C@@](C)(CCC(=O)[C@@]2(C)CO)[C@@H]1C/C=C1/C(=O)OC[C@H]1OC(C)=O | 7.93 µM
6 | C[C@@]12CCC(=O)[C@@](C)(CO)[C@H]1CC[C@]1(CO1)[C@H]2C/C=C1/C(=O)OC[C@H]1O | > 10 µM
7 | C=C1CC[C@@H]2[C@](C)(COC(C)=O)[C@H](OC(C)=O)CC[C@@]2(C)[C@@H]1C/C=C1/C(=O)OC[C@H]1O[Si](C)(C)C(C)(C)C | 8.18 µM

target: T1, Signal transducer and activator of transcription 3; assay: Inhibition of IL-6 stimulated STAT3 activation in human AD293 cells incubated with IL-6 for 16 hrs followed by compound addition measured after 6 hrs by luciferase reporter gene assay; type: cell-based; settings: not given
Method in brief: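 AD-293 cells stimulated with 2.5 μg/mL IL-6; compound treatment 6 h; luciferase activity read from cell extracts; EC50 derived.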

Row | SMILES | EC50
8 | CC(C)(C)[Si](C)(C)O[C@@H]1COC(=O)/C1=C/C[C@@H]1[C@]2(CC[C@@H]3[C@](C)(CO)[C@H](O)CC[C@]31C)CO2 | 3.05 µM
9 | CC(=O)O[C@@H]1COC(=O)/C1=C/C[C@@H]1[C@@]2(CC[C@@H]3[C@](C)(CO)[C@H](O)CC[C@]31C)CO2 | 3.04 µM
10 | C=C1CC[C@@H]2[C@](C)(COC(C)=O)[C@H](OC(C)=O)CC[C@@]2(C)[C@@H]1C/C=C1/C(=O)OC[C@@H]1O[Si](C)(C)C(C)(C)C | > 10 µM
11 | C=C1CC[C@@H]2[C@](C)(CO)[C@H](O)CC[C@@]2(C)[C@@H]1C/C=C1/C(=O)OC[C@H]1O [ANDROGRAPHOLIDE] | > 10 µM
12 | C=C1CC[C@H]2[C@@](C)(CCC(=O)[C@@]2(C)CO)[C@@H]1C/C=C1/C(=O)OC[C@H]1OC(C)=O | 6.1 µM
13 | C[C@@]12CCC(=O)[C@@](C)(CO)[C@H]1CC[C@]1(CO1)[C@H]2C/C=C1/C(=O)OC[C@H]1O | > 10 µM
14 | C=C1CC[C@@H]2[C@](C)(COC(C)=O)[C@H](OC(C)=O)CC[C@@]2(C)[C@@H]1C/C=C1/C(=O)OC[C@H]1O[Si](C)(C)C(C)(C)C | > 10 µM

target: T1, Signal transducer and activator of transcription 3; assay: Inhibition of […] activation in human AD293 cells incubated […] for 16 hrs followed by compound addition measured after 4 hrs by luciferase reporter gene assay; type: cell-based; settings: not given

Row | SMILES | EC50
15 | CC(C)(C)[Si](C)(C)O[C@@H]1COC(=O)/C1=C/C[C@@H]1[C@]2(CC[C@@H]3[C@](C)(CO)[C@H](O)CC[C@]31C)CO2 | > 10 µM
16 | CC(=O)O[C@@H]1COC(=O)/C1=C/C[C@@H]1[C@@]2(CC[C@@H]3[C@](C)(CO)[C@H](O)CC[C@]31C)CO2 | 8.51 µM
17 | C=C1CC[C@@H]2[C@](C)(COC(C)=O)[C@H](OC(C)=O)CC[C@@]2(C)[C@@H]1C/C=C1/C(=O)OC[C@@H]1O[Si](C)(C)C(C)(C)C | > 10 µM
18 | C=C1CC[C@@H]2[C@](C)(CO)[C@H](O)CC[C@@]2(C)[C@@H]1C/C=C1/C(=O)OC[C@H]1O [ANDROGRAPHOLIDE] | > 10 µM
19 | C=C1CC[C@H]2[C@@](C)(CCC(=O)[C@@]2(C)CO)[C@@H]1C/C=C1/C(=O)OC[C@H]1OC(C)=O | > 10 µM
20 | C[C@@]12CCC(=O)[C@@](C)(CO)[C@H]1CC[C@]1(CO1)[C@H]2C/C=C1/C(=O)OC[C@H]1O | > 10 µM
21 | C=C1CC[C@@H]2[C@](C)(COC(C)=O)[C@H](OC(C)=O)CC[C@@]2(C)[C@@H]1C/C=C1/C(=O)OC[C@H]1O[Si](C)(C)C(C)(C)C | > 10 µM

test system: AD293; assay: Cytotoxicity against human AD293 cells; type: cell-based; settings: ad293
Method in brief: (§2)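 AD-293 or HeLa cells grown in high-glucose DMEM with 10% FBS and 1% penicillin-streptomycin; compound exposure 24 h; cytotoxicity reported as CC10.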

Row | SMILES | CC10
22 | CC(C)(C)[Si](C)(C)O[C@@H]1COC(=O)/C1=C/C[C@@H]1[C@]2(CC[C@@H]3[C@](C)(CO)[C@H](O)CC[C@]31C)CO2 | > 10 µM
23 | CC(=O)O[C@@H]1COC(=O)/C1=C/C[C@@H]1[C@@]2(CC[C@@H]3[C@](C)(CO)[C@H](O)CC[C@]31C)CO2 | > 10 µM
24 | C=C1CC[C@@H]2[C@](C)(COC(C)=O)[C@H](OC(C)=O)CC[C@@]2(C)[C@@H]1C/C=C1/C(=O)OC[C@@H]1O[Si](C)(C)C(C)(C)C | > 10 µM
25 | C=C1CC[C@@H]2[C@](C)(CO)[C@H](O)CC[C@@]2(C)[C@@H]1C/C=C1/C(=O)OC[C@H]1O [ANDROGRAPHOLIDE] | > 10 µM
26 | C=C1CC[C@H]2[C@@](C)(CCC(=O)[C@@]2(C)CO)[C@@H]1C/C=C1/C(=O)OC[C@H]1OC(C)=O | > 10 µM
27 | C[C@@]12CCC(=O)[C@@](C)(CO)[C@H]1CC[C@]1(CO1)[C@H]2C/C=C1/C(=O)OC[C@H]1O | > 10 µM
28 | C=C1CC[C@@H]2[C@](C)(COC(C)=O)[C@H](OC(C)=O)CC[C@@]2(C)[C@@H]1C/C=C1/C(=O)OC[C@H]1O[Si](C)(C)C(C)(C)C | > 10 µM

target: T1, Signal transducer and activator of transcription 3; assay: Inhibition of IFNgamma-stimulated STAT3 activation in human HeLa cells incubated with IFNgamma for 16 hrs followed by compound addition measured after 24 hrs by luciferase reporter gene assay; type: cell-based; settings: not given; method in brief: as §1

Row | SMILES | EC50
29 | CC(C)(C)[Si](C)(C)O[C@@H]1COC(=O)/C1=C/C[C@@H]1[C@]2(CC[C@@H]3[C@](C)(CO)[C@H](O)CC[C@]31C)CO2 | > 10 µM
30 | CC(=O)O[C@@H]1COC(=O)/C1=C/C[C@@H]1[C@@]2(CC[C@@H]3[C@](C)(CO)[C@H](O)CC[C@]31C)CO2 | > 10 µM
31 | C=C1CC[C@@H]2[C@](C)(COC(C)=O)[C@H](OC(C)=O)CC[C@@]2(C)[C@@H]1C/C=C1/C(=O)OC[C@@H]1O[Si](C)(C)C(C)(C)C | > 10 µM
32 | C=C1CC[C@@H]2[C@](C)(CO)[C@H](O)CC[C@@]2(C)[C@@H]1C/C=C1/C(=O)OC[C@H]1O [ANDROGRAPHOLIDE] | > 10 µM
33 | C=C1CC[C@H]2[C@@](C)(CCC(=O)[C@@]2(C)CO)[C@@H]1C/C=C1/C(=O)OC[C@H]1OC(C)=O | > 10 µM
34 | C[C@@]12CCC(=O)[C@@](C)(CO)[C@H]1CC[C@]1(CO1)[C@H]2C/C=C1/C(=O)OC[C@H]1O | > 10 µM
35 | C=C1CC[C@@H]2[C@](C)(COC(C)=O)[C@H](OC(C)=O)CC[C@@]2(C)[C@@H]1C/C=C1/C(=O)OC[C@H]1O[Si](C)(C)C(C)(C)C | > 10 µM

target: T1, Signal transducer and activator of transcription 3; assay: Inhibition of […] activation in human HeLa cells incubated […] for 16 hrs followed by compound addition measured after 4 hrs by luciferase reporter gene assay; type: cell-based; settings: not given
Method in brief: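 NF-κB pathway in AD-293 or HeLa cells stimulated with 50 ng/mL TNF-α; compound treatment 4 h; luciferase activity read from cell extracts; EC50 derived.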

Row | SMILES | EC50
36 | CC(C)(C)[Si](C)(C)O[C@@H]1COC(=O)/C1=C/C[C@@H]1[C@]2(CC[C@@H]3[C@](C)(CO)[C@H](O)CC[C@]31C)CO2 | > 10 µM
37 | CC(=O)O[C@@H]1COC(=O)/C1=C/C[C@@H]1[C@@]2(CC[C@@H]3[C@](C)(CO)[C@H](O)CC[C@]31C)CO2 | 7.54 µM
38 | C=C1CC[C@@H]2[C@](C)(COC(C)=O)[C@H](OC(C)=O)CC[C@@]2(C)[C@@H]1C/C=C1/C(=O)OC[C@@H]1O[Si](C)(C)C(C)(C)C | > 10 µM
39 | C=C1CC[C@@H]2[C@](C)(CO)[C@H](O)CC[C@@]2(C)[C@@H]1C/C=C1/C(=O)OC[C@H]1O [ANDROGRAPHOLIDE] | > 10 µM
40 | C=C1CC[C@H]2[C@@](C)(CCC(=O)[C@@]2(C)CO)[C@@H]1C/C=C1/C(=O)OC[C@H]1OC(C)=O | > 10 µM
41 | C[C@@]12CCC(=O)[C@@](C)(CO)[C@H]1CC[C@]1(CO1)[C@H]2C/C=C1/C(=O)OC[C@H]1O | > 10 µM
42 | C=C1CC[C@@H]2[C@](C)(COC(C)=O)[C@H](OC(C)=O)CC[C@@]2(C)[C@@H]1C/C=C1/C(=O)OC[C@H]1O[Si](C)(C)C(C)(C)C | > 10 µM

test system: HeLa; assay: Cytotoxicity against human HeLa cells; type: cell-based; settings: not given; method in brief: as §2

Row | SMILES | CC10
43 | CC(C)(C)[Si](C)(C)O[C@@H]1COC(=O)/C1=C/C[C@@H]1[C@]2(CC[C@@H]3[C@](C)(CO)[C@H](O)CC[C@]31C)CO2 | > 10 µM
44 | CC(=O)O[C@@H]1COC(=O)/C1=C/C[C@@H]1[C@@]2(CC[C@@H]3[C@](C)(CO)[C@H](O)CC[C@]31C)CO2 | > 10 µM
45 | C=C1CC[C@@H]2[C@](C)(COC(C)=O)[C@H](OC(C)=O)CC[C@@]2(C)[C@@H]1C/C=C1/C(=O)OC[C@@H]1O[Si](C)(C)C(C)(C)C | > 10 µM
46 | C=C1CC[C@@H]2[C@](C)(CO)[C@H](O)CC[C@@]2(C)[C@@H]1C/C=C1/C(=O)OC[C@H]1O [ANDROGRAPHOLIDE] | > 10 µM
47 | C=C1CC[C@H]2[C@@](C)(CCC(=O)[C@@]2(C)CO)[C@@H]1C/C=C1/C(=O)OC[C@H]1OC(C)=O | > 10 µM
48 | C[C@@]12CCC(=O)[C@@](C)(CO)[C@H]1CC[C@]1(CO1)[C@H]2C/C=C1/C(=O)OC[C@H]1O | > 10 µM
49 | C=C1CC[C@@H]2[C@](C)(COC(C)=O)[C@H](OC(C)=O)CC[C@@]2(C)[C@@H]1C/C=C1/C(=O)OC[C@H]1O[Si](C)(C)C(C)(C)C | > 10 µM
